According to ChEMBL document CHEMBL1123087, “Synthesis and antimetastatic properties of stereoisomeric tricyclic bis(dioxopiperazines) in the Lewis lung carcinoma model” (1985):

Legend:
Assay type in all cases: functional
Mus musculus [1] = test: Effect on postoperative lewis lung carcinoma model, was evaluated as increase in life span on BDF1 female mice, administered intraperitoneally
Procedure, shortened: (§1)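 BDF1 female mice (19–21 g); Lewis lung carcinoma, 10⁶ cells implanted im in the leg on day 0, and the tumor-bearing leg amputated on day 8. Dosing after amputation was 160 mg/kg ip from day 8, Q2Dx4, given as a saline suspension. Survival was tracked to day 40. Mice dying and those killed on day 40 were autopsied for body weight, lung weight and metastasis counts (<2 mm, >2 mm). Survival was reported as median survival time and %ILS, with ≥25% ILS counted as active.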

Mus musculus [2] = organism: Mus musculus; test: Autopsy data was evaluated as average lung weight, mg; procedure, shortened: as §1
Mus musculus [3] = organism: Mus musculus; test: Autopsy data was evaluated as average body weight/g; procedure, shortened: as §1
Mus musculus [4] = test: Effect on postoperative lewis lung carcinoma model, was evaluated as […] on BDF1 female mice, administered intraperitoneally; design: unit not given beside the values; procedure, shortened: as §1
Mus musculus [5] = organism: Mus musculus; test: Autopsy data was evaluated as average number of metastasis in <2 mm; procedure, shortened: as §1
Mus musculus [6] = organism: Mus musculus; test: Autopsy data was evaluated as average number of metastasis in >2 mm; procedure, shortened: as §1

Structure (SMILES): O=C1CN2C[C@@H]3C(=O)N(CN4CCOCC4)C(=O)CN3C[C@@H]2C(=O)N1CN1CCOCC1
- Increase in life span (Mus musculus [1]): >48%
- Average lung weight (Mus musculus [2]): 358 mg
- Average body weight (Mus musculus [3]): 19.2 g
- MST (Mus musculus [4]): >40
- Average No. of metastasis (Mus musculus [5]): 0
- Average No. of metastasis (Mus musculus [6]): 6

Structure (SMILES): O=C1CN2C[C@H]3C(=O)NC(=O)CN3C[C@@H]2C(=O)N1
- Increase in life span (Mus musculus [1]): 4%
- Average lung weight (Mus musculus [2]): 853 mg
- Average body weight (Mus musculus [3]): 16.9 g
- MST (Mus musculus [4]): 28
- Average No. of metastasis (Mus musculus [5]): 0
- Average No. of metastasis (Mus musculus [6]): 48

Structure (SMILES): O=C1CN2C[C@@H]3C(=O)NC(=O)CN3C[C@@H]2C(=O)N1
- Increase in life span (Mus musculus [1]): 4%
- Average lung weight (Mus musculus [2]): 640 mg
- Average body weight (Mus musculus [3]): 19.3 g
- MST (Mus musculus [4]): 28
- Average No. of metastasis (Mus musculus [5]): 0
- Average No. of metastasis (Mus musculus [6]): 22

Structure (SMILES): O=C1CN2C[C@H]3C(=O)N(CN4CCOCC4)C(=O)CN3C[C@@H]2C(=O)N1CN1CCOCC1
- Increase in life span (Mus musculus [1]): <0%
- Average lung weight (Mus musculus [2]): 700 mg
- Average body weight (Mus musculus [3]): 18.9 g
- MST (Mus musculus [4]): 26
- Average No. of metastasis (Mus musculus [5]): 0
- Average No. of metastasis (Mus musculus [6]): 38
